Assay results as given in ChEMBL document CHEMBL4765320, “Identification and optimization of piperine analogues as neuroprotective agents for the treatment of Parkinson's disease via the activation of Nrf2/keap1 pathway” (Eur J Med Chem, 2020).
The source made the active and inactive calls. The calls are words filed in the database; no cut-off is given here.

Columns and labels:
[1] = test system: PC-12; test: Inhibition of H202-induced apoptosis in rat PC-12 cells assessed as viable cells at 12.5 uM after 24 hrs by Annexin-V-FITC/PI-staining based flow cytometric analysis (reference value: 52.01%); type: functional; conditions: read-out: Activity
In short: (§1)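 PC12 cells seeded 2 × 10⁵/well for 24 h, pretreated 24 h with 12.5, 25, 50 or 100 µM compound, then given fresh medium containing 650 µM H2O2. Harvested cells washed in binding buffer, stained 5 min with Annexin V-FITC/PI, analysed by flow cytometry.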

[2] = test system: PC-12; test: Inhibition of H202-induced apoptosis in rat PC-12 cells assessed as early apoptotic cells at 12.5 uM after 24 hrs by Annexin-V-FITC/PI-staining based flow cytometric analysis (reference value: 15.16%); type: functional; parameters: scale not given: the % may be the effect or the level left; in short: as §1
[3] = test system: PC-12; test: Inhibition of H202-induced apoptosis in rat PC-12 cells assessed as early apoptotic cells at 50 uM after 24 hrs by Annexin-V-FITC/PI-staining based flow cytometric analysis (reference value: 15.16%); type: functional; parameters: scale not given: the % may be the effect or the level left; in short: as §1
[4] = test system: PC-12; test: Cytoprotection activity against H2O2-induced rat PC12-shNrf2-2 cell assessed as cell viability at 12.5 to 100 uM pretreated for 24 hrs followed by H2O2 challenge and measured after 24 hrs by MTT assay; type: functional, cell-based; conditions: dose 12.5-100 µM, time 48.0 hrs
In short: (§2)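 PC12 lines made by lentiviral shRNA against rat Nrf2 (shNrf2-2) or scrambled control (shNT), selected with 0.5 mg/mL G418, knockdown confirmed by Western blot. Pretreated 24 h with 12.5, 25.0, 50.0 or 100 µM compound, then H2O2 for 24 h; viability by MTT; mean ± SD, three independent experiments.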

[5] = test system: PC-12; test: Inhibition of H202-induced apoptosis in rat PC-12 cells assessed as late apoptotic cells at 50 uM after 24 hrs by Annexin-V-FITC/PI-staining based flow cytometric analysis (reference value: 32.5%); type: functional; parameters: scale not given: the % may be the effect or the level left; in short: as §1
[6] = target: T1, Nuclear factor erythroid 2-related factor 2 (Homo sapiens) (UniProt Q16236); test: Activation of Nrf2 in human HepG2-ARE-C8 cells assessed as fold change at 12.5 uM measured after 12 hrs by luciferase reporter gene assay relative to control; type: cell-based; conditions: filed as activator
T1 sequence (whole entry): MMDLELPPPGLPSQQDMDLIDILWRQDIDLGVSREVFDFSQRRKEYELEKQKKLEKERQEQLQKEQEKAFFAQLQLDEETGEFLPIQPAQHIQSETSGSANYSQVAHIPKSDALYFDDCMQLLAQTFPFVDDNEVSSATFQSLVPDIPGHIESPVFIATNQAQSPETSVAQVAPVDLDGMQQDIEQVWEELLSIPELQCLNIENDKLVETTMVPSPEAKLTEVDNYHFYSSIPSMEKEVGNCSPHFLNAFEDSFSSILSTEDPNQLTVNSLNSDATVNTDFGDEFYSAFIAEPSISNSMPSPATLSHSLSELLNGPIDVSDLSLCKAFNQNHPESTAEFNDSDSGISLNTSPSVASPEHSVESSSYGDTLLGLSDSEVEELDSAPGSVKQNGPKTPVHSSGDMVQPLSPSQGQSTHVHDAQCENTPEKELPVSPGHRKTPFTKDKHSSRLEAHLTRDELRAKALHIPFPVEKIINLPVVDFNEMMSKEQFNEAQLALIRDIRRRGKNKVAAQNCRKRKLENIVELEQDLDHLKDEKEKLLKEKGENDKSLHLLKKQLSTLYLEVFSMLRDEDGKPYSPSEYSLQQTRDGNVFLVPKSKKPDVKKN

[7] = test system: PC-12; test: Inhibition of H202-induced apoptosis in rat PC-12 cells assessed as viable cells at 50 uM after 24 hrs by Annexin-V-FITC/PI-staining based flow cytometric analysis (reference value: 52.01%); type: functional; conditions: read-out: Activity; in short: as §1
[8] = test system: PC-12; test: Inhibition of H202-induced apoptosis in rat PC-12 cells assessed as viable cells at 100 uM after 24 hrs by Annexin-V-FITC/PI-staining based flow cytometric analysis (reference value: 52.01%); type: functional; conditions: read-out: Activity; in short: as §1
[9] = test system: Mus musculus; test: Neuroprotective activity in lesioned C57BL/6 mouse model of Parkinson's disease assessed as increase in time spent on rotarod at 100 mg/kg, po administered for 2 week after MPTP stimulation by rotarod test; type: functional; conditions: time 2 weeks
In short: (§3)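 Male 10-week-old C57BL/6 mice (20–23 g), n = 6/group. Prophylactic: oral compound (50 or 100 mg/kg in saline) 2 weeks, then MPTP-HCl 25 mg/kg i.p. in week 3. Therapeutic: MPTP-HCl 25 mg/kg i.p. 1 week, then oral 100 mg/kg 2 weeks. Saline vehicle. Pole/rotarod training last 3 days; TH immunohistochemistry on SNpc and striatum.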

[10] = test system: PC-12; test: Inhibition of H202-induced apoptosis in rat PC-12 cells assessed as necrotic cells at 100 uM after 24 hrs by Annexin-V-FITC/PI-staining based flow cytometric analysis (reference value: 0.33%); type: functional; parameters: scale not given: the % may be the effect or the level left; in short: as §1
[11] = test system: PC-12; test: Inhibition of H202-induced apoptosis in rat PC-12 cells assessed as late apoptotic cells at 100 uM after 24 hrs by Annexin-V-FITC/PI-staining based flow cytometric analysis (reference value: 32.5%); type: functional; parameters: scale not given: the % may be the effect or the level left; in short: as §1
[12] = test system: PC-12; test: Cytoprotection activity against H2O2-induced rat PC12-shNT cell assessed as cell viability at 12.5 to 100 uM pretreated for 24 hrs followed by H2O2 challenge and measured after 24 hrs by MTT assay; type: functional, cell-based; conditions: dose 12.5-100 µM, time 48.0 hrs; in short: as §2
[13] = test system: PC-12; test: Neuroprotective activity against H2O2-induced cytotoxicity in rat PC-12 cells assessed as cell viability at 12.5 uM pretreated for 24 hrs followed by H2O2 challenge and measured after 24 hrs by MTT assay (reference value: 52.81 +/- 6%); type: functional; conditions: time 48 hrs, read-out: Activity
[14] = test system: Mus musculus; test: Neuroprotective activity in lesioned C57BL/6 mouse model of Parkinson's disease assessed as assessed as reduction in climbing down time at 100 mg/kg, po administered for 2 week before MPTP stimulation by pole test; type: functional; conditions: C57BL/6, po, 336 h, time 2 weeks; in short: as §3
[15] = test system: PC-12; test: Upregulation of NQO1 expression in rat PC-12 cell incubated for 24 hrs by Western blot analysis; type: functional
In short: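 PC12 cells treated with compound for 24 h; lysates resolved by SDS-PAGE, transferred to PVDF and probed for HO-1 and NQO1; band intensities quantified densitometrically. Mean ± SD of three independent experiments.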

[16] = test system: Mus musculus; test: Neuroprotective activity against lesioned C57BL/6 mouse model of Parkinson's disease assessed as increase in number of TH positive cells at 100 mg/kg , po administered for 2 week […] by Immuno histochemistry assays; conditions: time 2 weeks
[17] = test system: PC-12; test: Inhibition of H202-induced apoptosis in rat PC-12 cells assessed as viable cells at 25 uM after 24 hrs by Annexin-V-FITC/PI-staining based flow cytometric analysis (reference value: 52.01%); type: functional; conditions: read-out: Activity; in short: as §1
[18] = test system: PC-12; test: Inhibition of H202-induced apoptosis in rat PC-12 cells assessed as necrotic cells at 25 uM after 24 hrs by Annexin-V-FITC/PI-staining based flow cytometric analysis (reference value: 0.33%); type: functional; parameters: scale not given: the % may be the effect or the level left; in short: as §1

COc1ccccc1/C=C/C=C/C(=O)N1CCCCC1
viability at 12.5 µM [1]: 61.4% | Activity [2]: 12.26% | Activity [3]: 12.01% | Activity [4]: inactive | Activity [5]: 12.95% | fold change (FC) [6]: 3 | viability at 50 µM [7]: 74.8% | viability at 100 µM [8]: 58% | Time [9]: 189.5 s | Activity [10]: 0.57% | Activity [11]: 29.28% | Activity [12]: Active | viability at 12.5 µM [13]: 88.8% | inhibition in vivo at 100 mg/kg [14]: 34.5% | Activity [15]: Active | Activity [16]: 74% | viability at 25 µM [17]: 69% | Activity [18]: 0.24%
